Assay outcomes deposited in PubChem BioAssay by several laboratories.
Hits are enriched below; roughly 1.7% of the tested compounds scored in any of these assays.
CCR6 antagonist = antagonists of human CCR6 receptor; hit rate 0.49% among 340,000; AID 493098; CHO-K1 CCR6 PathHunter beta-arrestin, luminescence, CCL20-stimulated; inhibition, % at 20 µM; P51684;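 active = compounds whose inhibition of the agonist-driven luminescence signal at 20 µM reaches about 50%, limit read from the data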;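 also: cells stimulated with CCL20 at 14 nM final; plate controls were DMSO with CCL20 for no effect and DMSO without agonist for full effect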
Target sequence (P51684 whole entry, looked up): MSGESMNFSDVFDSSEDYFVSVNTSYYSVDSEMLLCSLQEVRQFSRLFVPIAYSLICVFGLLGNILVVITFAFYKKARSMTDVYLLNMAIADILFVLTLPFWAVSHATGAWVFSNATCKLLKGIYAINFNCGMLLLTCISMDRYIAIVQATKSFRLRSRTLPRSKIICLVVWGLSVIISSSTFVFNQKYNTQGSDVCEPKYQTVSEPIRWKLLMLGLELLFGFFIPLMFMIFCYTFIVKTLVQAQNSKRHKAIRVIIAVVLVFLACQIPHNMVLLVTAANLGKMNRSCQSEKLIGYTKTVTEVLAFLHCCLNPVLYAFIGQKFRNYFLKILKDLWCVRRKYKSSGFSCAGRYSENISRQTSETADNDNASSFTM
Beta2AR agonist = human beta-2 adrenergic receptor agonism by FAP; P07550; Am2.2-beta2AR cells, FAP receptor internalization, flow cytometry; response, % (no concentration beside the values); hit rate 0.43% among 340,000; AID 504454;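 active = response above a set limit, near 3 SD of response in nonfluorescent compounds, cut at about 42% in these data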
CXCR6 block = inhibitors of human CXCR6 receptor. O00574. CHO-K1 PathHunter CXCR6 beta-arrestin, luminescence. inhibition, % at 20 µM. hit rate 0.36% among 360,000. AID 602244; in the data active = inhibition above about 34%, passing the limit was not always enough;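 also: antagonist mode with CXCL16 agonist at 10 nM final; 0% = 10 nM CXCL16 with DMSO and 100% = unstimulated wells without agonist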
APJ agonist = APJ receptor agonism. CHO-K1 APJ PathHunter beta-arrestin, luminescence; 0% DMSO wells, 100% apelin. activation, % at 20 µM. hit rate 0.11% among 330,000. AID 2520;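 active = activation more than six SD over the plate average, tested at 20 µM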;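 also: 0% = DMSO alone and 100% = apelin-13 at 10 nM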
Target sequence (P35414 whole entry, looked up): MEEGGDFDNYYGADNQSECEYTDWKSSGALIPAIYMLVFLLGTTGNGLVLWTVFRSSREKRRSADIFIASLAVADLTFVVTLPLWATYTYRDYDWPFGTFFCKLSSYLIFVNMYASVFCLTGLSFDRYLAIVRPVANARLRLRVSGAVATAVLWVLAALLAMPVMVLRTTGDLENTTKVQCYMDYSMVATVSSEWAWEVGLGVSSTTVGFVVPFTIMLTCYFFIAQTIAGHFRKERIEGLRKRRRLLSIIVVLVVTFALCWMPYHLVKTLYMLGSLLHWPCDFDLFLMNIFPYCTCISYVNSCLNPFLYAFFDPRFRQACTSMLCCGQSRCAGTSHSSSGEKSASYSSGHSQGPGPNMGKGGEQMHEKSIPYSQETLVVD
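Incubation: overnight seeding, 90 min compound at 25 °C, 1 h detection; test system: PathHunter CHO-K1 APJ (AGTRL-1) beta-arrestin reporter cells; amount: 1000 cells/well; doses: one dose, 20 µM compound, 1% DMSO; measured by: beta-gal luminescence; measure: agonist-driven arrestin binding to APJ; benchmarks: negative DMSO alone, positive Apelin-13 at 10 nM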
APJ antagonist = antagonists of human APJ apelin receptor | P35414 | CHO-K1 APJ beta-arrestin complementation, luminescence | inhibition, % at 20 µM | hit rate 0.32% among 330,000 | AID 2521;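 active = inhibition above about 40% at 20 µM, limit read from the data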;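 also: cells challenged with 10 nM apelin-13 agonist together with compound; plate controls were apelin-13 plus DMSO wells for no effect and DMSO wells lacking apelin-13 for full effect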
PfG6PD inh = PfG6PD (Plasmodium falciparum) enzyme inhibition; PfGluPho enzyme, NADPH resazurin-diaphorase fluorescence; inhibition, % at 20 µM; hit rate 0.78% among 350,000; AID 504690;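 active = inhibition reaching at least a set limit at 20 µM in the primary screen, cut at about 59% in these data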;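 also: 0% = DMSO wells with substrate and 100% = DMSO wells lacking glucose-6-phosphate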
APJ ag conf = confirmation of human APJ apelin receptor agonists; shares compounds with APJ agonist; CHO-K1 APJ PathHunter beta-arrestin, luminescence; activation, % at 20 µM; hit rate 10% among 310; AID 2764;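 active = activation above 40%, taking the highest of four retests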;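 also: plate controls were DMSO wells for no effect and apelin-13 at 10 nM for full effect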
Numbers without * were called inactive; . = not tested or not shown.

SMILES | CCR6 antagonist | Beta2AR agonist | CXCR6 block | APJ agonist | APJ antagonist | PfG6PD inh | APJ ag conf
Cc1ccc(-c2nc3cc(NS(=O)(=O)c4ccc(C)cc4)ccc3o2)cc1 | -10.9 | -2.4 | 4.6 | -1.6 | -1.1 | 22.0 | .
CC(=O)c1c(C)[nH]c(C(=O)OCC(=O)Nc2cc(Cl)ccc2[N+](=O)[O-])c1C | -32.3 | -8.0 | -5.1 | 16.8* | -15.7 | 2.3 | 18.4
COC(=O)CCCC1=CC2=CC(=O)C(C)(OC(=O)c3cccs3)C(=O)C2=CN1C1CCCCC1 (stereo unspecified) | -4.9 | -6.3 | -20.8 | 91.8* | -47.2 | 36.7 | 20.7
COc1cc(-c2nnc(COc3ccc(Cl)cc3C)o2)cc(OC)c1OC | 8.9 | 8.5 | 2.1 | -2.2 | -1.4 | 8.8 | .
CC(=O)Nc1ccc(NC(=O)Cc2ccc(S(=O)(=O)N3CCCCC3)cc2)cc1 | 8.0 | 2.7 | 0.6 | -1.1 | 9.8 | -15.6 | .
COC(=O)C1=C(CN2CCc3ccccc32)NC(=O)NC1c1cc(C)ccc1C (stereo unspecified) | -6.9 | 3.4 | 8.7 | 39.4* | -17.2 | 2.9 | 11.1
COc1ccc(/C=N/N(C(C)=O)c2nc(-c3ccc(C)cc3)cs2)cc1 | 9.3 | -8.2 | 2.0 | 49.6* | -34.6 | 1.4 | 13.6
N/C(=N/OC(=O)c1cccc([N+](=O)[O-])c1)c1cccc([N+](=O)[O-])c1 | 6.1 | -6.9 | 6.8 | 25.9* | -41.8 | -2.5 | 36.8
COC(=O)c1ccc2c(=O)n(CCCCCC(=O)N3CCN(c4ccc(F)cc4)CC3)c(=O)[nH]c2c1 | -8.2 | 20.6 | -9.9 | 46.8* | -35.4 | -2.1 | 35.2
O=C1CSC(=S)N1/N=C/c1c(F)cccc1F | -3.9 | 9.8 | -9.0 | 6.5 | -12.7 | 16.4 | .
COc1cc2c(=O)n(CCC(=O)NCC3CCCO3)c(=O)n(CC(=O)Nc3ccccc3C)c2cc1OC (stereo unspecified) | -9.1 | 0.9 | -10.4 | -1.8 | 15.7 | 12.9 | .
CCCCNc1c(-c2cccc(-c3ccc(OC)cc3)c2)nc2ccc(C)cn12 | -3.2 | 49.2* | -11.0 | 52.3* | -26.3 | 53.6 | 14.6
C#CCOCCOCCOCCNc1nc(N2CCN(C(=O)CCCCCCCCCCNC(=O)[C@H]([C@@H](C)CC)n3cc(CCCCN=C(N)N)nn3)CC2)nc(N2CCN(C(=O)CCCCCCCCCCNC(=O)[C@H](CCCCN)n3cc(C)nn3)CC2)n1 | -12.6 | . | . | 82.6* | 40.2* | 72.1* | 26.3
CC1=NNC(=O)/C1=C\c1cn(-c2ccccc2)nc1-c1cccs1 | 45.6 | 105.7* | 0.6 | 25.5* | -7.1 | 40.5 | 6.8
Cc1ccc(C)c2nc3sc(C(=O)N4CCOCC4)c(N)c3cc12 | -3.0 | 5.8 | 0.3 | -1.2 | 5.3 | 43.9 | .
Cc1ccc(OCc2n[nH]c(=S)n2-c2ccc(Br)cc2)cc1 | -5.0 | -6.6 | 1.6 | -1.0 | -8.6 | 0.6 | .
O=C(c1cc(COc2ccc(F)cc2Cl)on1)N(CCO)Cc1cccs1 | 0.3 | 0.0 | 2.8 | 3.2 | 10.3 | -2.8 | .
Cc1ccccc1C(=O)O/N=C/c1c(N2CCOCC2)n(C)c2ccccc12 | -17.5 | -3.3 | -14.4 | 14.6* | -76.2 | 15.3 | 25.1
CCCCC1=CC2=CC(=O)C(C)(OC(=O)CC)C(=O)C2=CN1C1CCCCC1 (stereo unspecified) | 2.1 | 25.1 | -5.5 | 124.8* | -24.5 | 20.6 | 53.7*
CCOC(=O)c1c(C)[nH]c(C(=O)OCC(=O)Nc2sccc2C(N)=O)c1C | -46.3 | 25.3 | -11.0 | 31.5* | -46.4 | -1.7 | 15.8
Cc1ncsc1C(=O)N1CCCC(C(=O)c2ccc3ccccc3c2)C1 (stereo unspecified) | 9.1 | -0.9 | 3.7 | -0.3 | 13.5 | 2.8 | .
O=C(NCC(c1cccs1)N1CCOCC1)c1ccccc1NS(=O)(=O)c1cccc([N+](=O)[O-])c1 (stereo unspecified) | 5.3 | 1.3 | -6.7 | -0.5 | -2.9 | -8.3 | .
O=C1CCC(C(=O)O)N1 (stereo unspecified) | -2.1 | -5.0 | -0.4 | -5.5 | 17.4 | 2.4 | .
COc1ccc(OC)c(C(C(=O)NC2CCCCC2)N(C(=O)c2ccccn2)c2cccnc2)c1 (stereo unspecified) | 8.6 | 0.4 | -2.3 | -0.2 | 9.1 | 1.8 | .
C[C@H]1CN([C@@H](C)CO)C(=O)CCCn2nncc2CO[C@H]1CN(C)C(=O)c1cc(-c2ccccc2)on1 | . | . | 1.2 | . | . | 1.6 | .
SMILES | CCR6 antagonist | Beta2AR agonist | CXCR6 block | APJ agonist | APJ antagonist | PfG6PD inh | APJ ag conf
CCCCc1ccc(NC(=O)COc2ccc(C(=O)Nc3ccccc3OCC)cc2)cc1 | -7.5 | -1.9 | -5.2 | 35.9* | -6.3 | 0.9 | 4.4
N/C(=N\OC(=O)c1cc(-c2ccccc2)nc2ccccc12)c1ccc(Cl)cc1 | -16.5 | 11.9 | -11.9 | 15.6* | -15.9 | -1.1 | 20.1
O=C(COC(=O)c1ccc2ncsc2c1)Nc1ccc(OC(F)(F)F)cc1 | 4.8 | 0.3 | -4.2 | 17.6* | 2.1 | 14.6 | 12.5
CCCOc1ccccc1/C=N/NC(=O)C1CC1 | -0.1 | -17.5 | 7.5 | -5.0 | -4.1 | 1.0 | .
Cc1ccc(S(=O)(=O)N2C(=O)CCC2C(=O)O/N=C(\N)c2ccc([N+](=O)[O-])cc2)cc1 (stereo unspecified) | -25.7 | 1.4 | -16.8 | 35.8* | -133.6 | 6.8 | 20.4
Cc1ccc(S(=O)(=O)N2C(=O)CCC2C(=O)O/N=C(\N)c2cccc([N+](=O)[O-])c2)cc1 (stereo unspecified) | -41.2 | 9.8 | -36.5 | 37.3* | -131.7 | 13.8 | 23.4
Cc1ccc(CS(=O)(=O)Cc2ccc(C(=O)NCCCN3CC(C)CC(C)C3)o2)cc1 (stereo unspecified) | 10.7 | 5.6 | -5.8 | -3.8 | 15.6 | -7.4 | .
COc1cccc(Nc2nnc(SCC(=O)Nc3sccc3C(N)=O)s2)c1 | 2.6 | 11.3 | -4.1 | 4.2 | -17.6 | 19.6 | .
CCOc1ccc(-c2cc(C(=O)NCCCn3ccnc3)c3ccccc3n2)cc1 | 3.3 | -10.5 | 1.2 | 0.4 | -22.5 | 10.6 | .
COc1ccccc1-n1c(SC)nc(O)cc1=O | -0.5 | 3.2 | 0.3 | 65.8* | -70.5 | 12.4 | 88.4*
CCCCN(C(=O)c1ccccc1Br)C(c1ccc(OC)cc1)c1nc2ccccc2[nH]1 (stereo unspecified) | . | . | 6.3 | . | . | . | .
CC(C)(C)OC(=O)NCCCCCc1cn([C@@H](CO)C(=O)NCCCCCCCCCCC(=O)N2CCN(C(=O)OC(C)(C)C)CC2)nn1 | -17.2 | 24.9 | -10.7 | 45.0* | -77.6 | 10.9 | 52.0*
COC(=O)C1=C(CN2CCN(C)CC2)NC(=O)NC1c1cc(C)ccc1C (stereo unspecified) | -11.6 | 1.9 | -5.4 | 0.2 | 22.4 | -3.2 | .
